“Also recorded” adds a separate entry of the source.
What was measured:
Icmt = Icmt (Homo sapiens, UniProt O60725); assay: Icmt vapor diffusion assay; format: biochemical; conditions: for potency relative to 10u: Icmt inhibition; for Icmt inhibition (in words): vapor diffusion assay
How it was run: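 Vapor diffusion Icmt methylation assay. Screening at 10 μM inhibitor, with specific activity given as percent of the no-inhibitor AFC control. Test compounds were also run as possible substrates. IC50 was measured in vitro, Ki was calculated from IC50 by the Cheng–Prusoff method, and inhibition mode was set by further biochemical evaluation.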

MEF Icmt^−/− cells = assay: MTT cell viability in MEF Icmt-/- cells; format: cell-based; conditions: for effect on viability in MEF Icmt^−/− cells (in words): MTT; for IC50: read-out: IC50 MEF Icmt^−/−
[1] = tested on: GFP-K-Ras localization in Jurkat T cells (E 6.1); assay: GFP-K-Ras membrane localization in Jurkat T cells; format: cell-based; conditions: 24 h treatment
How it was run: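 Jurkat T cells (E 6.1) expressing GFP-KRas treated 24 h with vehicle, test compound at several concentrations, or 25 μM simvastatin as reference. Cells laid on poly-L-lysine-coated coverslips (100 μg/mL) and fixed in 3.7% formaldehyde for 10 min. Fluorescence microscopy scored by eye in random fields of 100 cells as normal plasma membrane, partial, or complete mislocalization.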

MEF Icmt^+/+ cells = assay: MTT cell viability in MEF Icmt+/+ cells; format: cell-based

Chain of Icmt (O60725 whole entry, the tested form may be a part): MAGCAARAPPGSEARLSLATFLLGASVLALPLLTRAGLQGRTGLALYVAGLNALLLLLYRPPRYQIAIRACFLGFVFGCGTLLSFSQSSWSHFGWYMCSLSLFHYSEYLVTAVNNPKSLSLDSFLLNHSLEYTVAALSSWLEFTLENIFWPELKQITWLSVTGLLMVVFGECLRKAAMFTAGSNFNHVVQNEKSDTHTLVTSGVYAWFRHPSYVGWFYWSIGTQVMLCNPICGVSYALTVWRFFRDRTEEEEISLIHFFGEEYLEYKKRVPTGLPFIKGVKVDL

COC(=O)CCSC/C=C(\C)CCn1cc(CCc2ccc(-c3ccc(F)cc3)cc2)nn1 [Compound 10s]
potency relative to 10u (Icmt): approximately twice as potent

COC(=O)CCSC/C=C(\C)CCn1cc(CCc2ccccc2-c2ccccc2)nn1 [Compound 10p]
Icmt inhibition (in words) (Icmt): further reduced inhibitory activity

C/C(=C\CSCCC(=O)O)CCn1cc(CCOC2CCCCO2)nn1 (stereo not drawn) [Compound 11m]
Icmt inhibition (in words) (Icmt): poor Icmt inhibition

COC(=O)CCSC/C=C(\C)CCn1cc(-c2cccc3ccccc23)nn1 [Compound 10g]
effect on viability in MEF Icmt^−/− cells (in words) (MEF Icmt^−/− cells): did not affect viability | IC50 (MEF Icmt^−/− cells): > 100 µM

COC(=O)CCSC/C=C(\C)CCn1cc(CCc2ccc(-c3cccc(C#N)c3)cc2)nn1 [Compound 10t]
potency relative to 10u (Icmt): approximately twice as potent

COC(=O)CCSC/C=C(\C)CCn1cc(CCc2ccc(-c3ccccc3)cc2)nn1 [Compound 10n]
IC50 (MEF Icmt^−/− cells): > 100 µM | GFP-K-Ras membrane localization [1]: decrease in normal membrane localization; also recorded: capable of inducing K-Ras mislocalization | Ki (Icmt): 0.4 µM | mode of Icmt inhibition (Icmt): competitive inhibitor | ligand efficiency (in words) (Icmt; compared with POP-3MB): significantly improved ligand efficiency | Icmt inhibition (in words) (Icmt): more potent than the corresponding carboxylate, 11n | activity in MEF Icmt^+/+ versus Icmt^−/− cells (in words) (MEF Icmt^+/+ cells): selectively cytotoxic

CC(C)=CCC/C(C)=C/CC/C(C)=C/CSc1ccccc1C(=O)O [FTS, S-farnesylthiosalicylic acid, reference compound]
activity in MEF Icmt^+/+ versus Icmt^−/− cells (in words) (MEF Icmt^+/+ cells): equivalent activity in both cell lines

COC(=O)CCSC/C=C(\C)CCn1cc(COc2ccc(-c3ccccc3)cc2)nn1 [Compound 10q]
Icmt inhibition (in words) (Icmt): detrimental to inhibition

COC(=O)CCSC/C=C(\C)CCn1cc(CCc2cccc(-c3ccccc3)c2)nn1 [Compound 10o]
effect on viability in MEF Icmt^−/− cells (in words) (MEF Icmt^−/− cells): did not affect viability | IC50 (MEF Icmt^−/− cells): > 100 µM | potency relative to 10n (times less potent) (Icmt; ratio of Icmt IC50): ~30

From article PMC3387282 (ACS medicinal chemistry letters, 2011)
